ChEMBL document CHEMBL4196178, “Structure-Based Drug Design of Potent Pyrazole Derivatives against Rhinovirus Replication” (J Med Chem, 2018)
Active and inactive are the calls of the source. The calls are words filed in the database; no cut-off is given here.

Experiments:
[1] = Cytotoxicity against human HeLa Rh cells assessed as reduction in cell viability after 3 days by MTS assay; format: cell-based
[2] = Selectivity index, ratio of CC50 for human HeLa Rh cells to EC50 for Rhinovirus B14 capsid infected in human HeLa Rh cells; format: toxicity, cell-based; details: read-out: Ratio CC50/EC50
In short: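 SI = CC₅₀/EC₅₀ for RV-B14 in HeLa Rh cells, both from the same 3-day 35 °C MTS CPE assay. CC₅₀ was obtained by light-microscope scoring of compound-treated uninfected cells, and EC₅₀ from MTS dose-response. Both values were derived by logarithmic interpolation and reported as median ± median absolute deviation.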

[3] = target: T1, VP1 capsid protein (Human rhinovirus sp.) (UniProt Q7T664); test: Inhibition of Rhinovirus B14 capsid infected in human HeLa Rh cells assessed as reduction in viral replication at 1 uM administered 2 hrs before infection measured after 8 hrs post infection by RT-qPCR analysis; format: cell-based
T1 sequence (whole entry): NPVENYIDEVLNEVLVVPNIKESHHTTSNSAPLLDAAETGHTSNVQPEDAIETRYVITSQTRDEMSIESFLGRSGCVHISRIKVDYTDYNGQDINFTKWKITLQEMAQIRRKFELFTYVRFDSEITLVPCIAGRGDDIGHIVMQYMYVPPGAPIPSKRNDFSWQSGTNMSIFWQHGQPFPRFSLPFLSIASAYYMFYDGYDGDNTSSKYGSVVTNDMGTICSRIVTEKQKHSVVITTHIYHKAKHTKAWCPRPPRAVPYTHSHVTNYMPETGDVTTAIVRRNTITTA
In short: (§1)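 HeLa Rh cells adhered overnight, then given 1 µM compound 2 h before, at, or 2, 4 or 6 h after RV-B14 infection. Untreated infected cells served as controls. Cells lysed at 8 h post-infection, DNases heat-inactivated at 75 °C for 15 min. Intracellular viral RNA measured by SYBR one-step qRT-PCR against a gBlock standard series, reported as genome equivalents per sample.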

[4] = system: rhinovirus B14; test: Antiviral activity against Rhinovirus B14 infected in human HeLa Rh cells assessed as reduction in viral replication at 1 uM administered at the time of infection measured after 8 hrs post infection by RT-qPCR analysis; format: functional, organism-based; in short: as §1
[5] = system: rhinovirus B14; test: Antiviral activity against Rhinovirus B14 infected in human HeLa Rh cells assessed as reduction in viral replication at 1 uM administered at >= 2 hrs post infection measured after 8 hrs post infection by RT-qPCR analysis; format: functional, organism-based; in short: as §1
[6] = target: T1, VP1 capsid protein (Human rhinovirus sp.); test: Inhibition of Rhinovirus B14 capsid infected in human HeLa Rh cells assessed as number of wells with full cytopathic effect at 4 times EC50 concentration after 1st passage measured after 3 days by MTS assay relative to control; format: cell-based; design: scale not given: the % may be the effect or the level left
In short: (§2)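 Confluent HeLa cells were infected with wild-type RV-B14 with compound present at 1x, 2x or 4x in vitro EC₅₀, n=4 wells. Supernatant was diluted 1:10 onto fresh HeLa cells with compound, for four passages. Value is percentage of wells with full CPE.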

[7] = target: T1, VP1 capsid protein (Human rhinovirus sp.); test: Inhibition of Rhinovirus B14 capsid infected in human HeLa Rh cells assessed as number of wells with full cytopathic effect at 2 times EC50 concentration after 1st passage measured after 3 days by MTS assay relative to control; format: cell-based; design: scale not given: the % may be the effect or the level left; in short: as §2
[8] = target: T1, VP1 capsid protein (Human rhinovirus sp.); test: Inhibition of Rhinovirus B14 capsid infected in human HeLa Rh cells assessed as number of wells with full cytopathic effect at EC50 concentration after 1st passage measured after 3 days by MTS assay relative to control; format: cell-based; design: scale not given: the % may be the effect or the level left; in short: as §2
[9] = system: rhinovirus B14; test: Inhibition of Rhinovirus B14 capsid infected in human HeLa Rh cells assessed as number of wells with full cytopathic effect at 4 times EC50 concentration after 2nd passage measured after 3 days by MTS assay relative to control; format: functional; design: scale not given: the % may be the effect or the level left; in short: as §2
[10] = target: T1, VP1 capsid protein (Human rhinovirus sp.); test: Inhibition of Rhinovirus B14 capsid infected in human HeLa Rh cells assessed as number of wells with full cytopathic effect at 2 times EC50 concentration after 2nd passage measured after 3 days by MTS assay relative to control; format: cell-based; design: scale not given: the % may be the effect or the level left; in short: as §2
[11] = target: T1, VP1 capsid protein (Human rhinovirus sp.); test: Inhibition of Rhinovirus B14 capsid infected in human HeLa Rh cells assessed as number of wells with full cytopathic effect at EC50 concentration after 2nd passage measured after 3 days by MTS assay relative to control; format: cell-based; design: scale not given: the % may be the effect or the level left; in short: as §2
[12] = target: T1, VP1 capsid protein (Human rhinovirus sp.); test: Inhibition of Rhinovirus B14 capsid infected in human HeLa Rh cells assessed as number of wells with full cytopathic effect at 4 times EC50 concentration after 3rd passage measured after 3 days by MTS assay relative to control; format: cell-based; design: scale not given: the % may be the effect or the level left; in short: as §2
[13] = target: T1, VP1 capsid protein (Human rhinovirus sp.); test: Inhibition of Rhinovirus B14 capsid infected in human HeLa Rh cells assessed as number of wells with full cytopathic effect at 2 times EC50 concentration after 3rd passage measured after 3 days by MTS assay relative to control; format: cell-based; design: scale not given: the % may be the effect or the level left; in short: as §2
[14] = target: T1, VP1 capsid protein (Human rhinovirus sp.); test: Inhibition of Rhinovirus B14 capsid infected in human HeLa Rh cells assessed as number of wells with full cytopathic effect at EC50 concentration after 3rd passage measured after 3 days by MTS assay relative to control; format: cell-based; design: scale not given: the % may be the effect or the level left; in short: as §2
[15] = target: T1, VP1 capsid protein (Human rhinovirus sp.); test: Inhibition of Rhinovirus B14 capsid infected in human HeLa Rh cells assessed as number of wells with full cytopathic effect at 4 times EC50 concentration after 4th passage measured after 3 days by MTS assay relative to control; format: cell-based; design: scale not given: the % may be the effect or the level left; in short: as §2
[16] = target: T1, VP1 capsid protein (Human rhinovirus sp.); test: Inhibition of Rhinovirus B14 capsid infected in human HeLa Rh cells assessed as number of wells with full cytopathic effect at 2 times EC50 concentration after 4th passage measured after 3 days by MTS assay relative to control; format: cell-based; design: scale not given: the % may be the effect or the level left; in short: as §2
[17] = target: T1, VP1 capsid protein (Human rhinovirus sp.); test: Inhibition of Rhinovirus B14 capsid infected in human HeLa Rh cells assessed as number of wells with full cytopathic effect at EC50 concentration after 4th passage measured after 3 days by MTS assay relative to control; format: cell-based; design: scale not given: the % may be the effect or the level left; in short: as §2
[18] = target: T1, VP1 capsid protein (Human rhinovirus sp.); test: Inhibition of capsid of VP1 A150V mutant harboring Rhinovirus B14 assessed as reduction of virus induced cytopathic effect at 4 times EC50 concentration after 4th passage measured after 3 days by MTS assay
[19] = target: T1, VP1 capsid protein (Human rhinovirus sp.); test: Inhibition of capsid of VP1 C199W mutant harboring Rhinovirus B14 assessed as reduction of virus induced cytopathic effect at 1 times EC50 concentration after 4th passage measured after 3 days by MTS assay
[20] = target: T1, VP1 capsid protein (Human rhinovirus sp.); test: Inhibition of capsid of VP1 N105S mutant harboring Rhinovirus B14 assessed as reduction of virus induced cytopathic effect at 2 times EC50 concentration after 4th passage measured after 3 days by MTS assay

Cc1noc(C)c1-c1ccc(CC(O)c2ccc(-n3cncn3)cc2)c([N+](=O)[O-])c1 (racemic)
CC50 at 72 h [1]: > 256 µM

O=[N+]([O-])c1cc(Br)ccc1CC(O)c1ccc(-n2cncn2)cc1 (racemic)
CC50 at 72 h [1]: 39 µM | selectivity ratio [2]: 156

O=[N+]([O-])c1cc(Br)ccc1CC(O)c1ccc(-c2ccncc2)cc1 (racemic)
CC50 at 72 h [1]: > 250 µM | selectivity ratio [2]: > 424

O=[N+]([O-])c1cc(-c2cccs2)ccc1CC(O)c1ccc(-c2ccncc2)cc1 (racemic)
CC50 at 72 h [1]: > 248 µM | selectivity ratio [2]: > 191

Cn1nc(C(F)(F)F)cc1-c1ccc(CC(O)c2ccc(-c3ccncc3)cc2)c([N+](=O)[O-])c1 (racemic)
CC50 at 72 h [1]: > 100 µM | selectivity ratio [2]: > 100

O=[N+]([O-])c1cc(Br)ccc1CC(O)c1ccc(-n2cccn2)cc1 (racemic)
CC50 at 72 h [1]: 22.5 µM | selectivity ratio [2]: 90

Cn1cc(-c2ccc(CC(O)c3ccc(-n4cncn4)cc3)c([N+](=O)[O-])c2)cn1 (racemic)
CC50 at 72 h [1]: 256 to 699 µM | selectivity ratio [2]: 1420 to 3880 | inhibition [3]: Active | Activity [4]: Active | Activity [5]: inactive | Activity [6]: 0% | Activity [7]: 0% | Activity [8]: 0% | Activity [9]: 0% | Activity [10]: 0% | Activity [11]: 50% | Activity [12]: 0% | Activity [13]: 25% | Activity [14]: 75% | Activity [15]: 0% | Activity [16]: 50% | Activity [17]: 100% | inhibition [18]: inactive | inhibition [19]: Active | inhibition [20]: Active

O=[N+]([O-])c1cc(F)ccc1CC(O)c1ccc(-n2cccn2)cc1 (racemic)
CC50 at 72 h [1]: > 100 µM | selectivity ratio [2]: > 12

Cc1noc(C)c1-c1ccc(CC(O)c2ccc(-n3cccn3)cc2)c([N+](=O)[O-])c1 (racemic)
CC50 at 72 h [1]: 14 µM

Cc1cc(CCCOc2c(C)cc(-c3noc(C(F)(F)F)n3)cc2C)on1 [PLECONARIL]
CC50 at 72 h [1]: > 131 µM | selectivity ratio [2]: > 4040 | inhibition [3]: Active | Activity [4]: Active | Activity [5]: inactive | Activity [6]: 0% | Activity [7]: 0% | Activity [8]: 0% | Activity [9]: 0% | Activity [10]: 0% | Activity [11]: 100% | Activity [12]: 25% | Activity [13]: 100% | Activity [14]: 100% | Activity [15]: 25% | Activity [16]: 100% | Activity [17]: 100%
